Measured values published in ChEMBL document CHEMBL4823323, “Monocyclic Nitro-heteroaryl Nitrones with Dual Mechanism of Activation: Synthesis and Antileishmanial Activity” (ACS Med Chem Lett, 2021).
pIC50: −log10 of the molar value. Calls of active or inactive are those of the source. The rule behind the calls is not given here.

Key:
Leishmania amazonensis [1] = test: Antileishmanial activity against Leishmania amazonensis MHOM/BR/77/LTB 0016 promastigotes assessed as inhibition of parasite growth incubated for 72 hrs by resazurin dye based assay; assay type: functional, organism-based; conditions: MHOM/BR/77/LTB 0016, 72 h
In short: (§1)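 Values are averages of three independent experiments run in triplicate ± standard error.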

Leishmania infantum [2] = test: Antileishmanial activity against Leishmania infantum MHOM/MA/67/ITMAP-263 promastigotes assessed as inhibition of parasite growth incubated for 72 hrs by resazurin dye based assay; assay type: functional, organism-based; conditions: MHOM/MA/67/ITMAP-263, 72 h; in short: as §1
Leishmania donovani [3] = test: Antileishmanial activity against wild type Leishmania donovani promastigotes incubated for 72 hrs by resazurin dye based assay; assay type: functional, organism-based
In short: (§2)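 IC50 is the mean ± standard error of three independent experiments, each run in triplicate.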

Leishmania donovani [4] = test: Antileishmanial activity against Leishmania donovani LdBOB derived from MHOM/SD/62/1 S-CL2D promastigotes overexpressing NTR2 incubated for 72 hrs by resazurin dye based assay; assay type: functional, organism-based; in short: as §2
Leishmania donovani [5] = test: Selectivity index, ratio of IC50 for antileishmanial activity against wild type Leishmania donovani promastigotes to IC50 for antileishmanial activity against Leishmania donovani LdBOB derived from MHOM/SD/62/1 S-CL2D promastigotes overexpressing NTR2; assay type: functional
Leishmania donovani [6] = test: Antileishmanial activity against Leishmania donovani LdBOB derived from MHOM/SD/62/1 S-CL2D promastigotes overexpressing NTR1 incubated for 72 hrs by resazurin dye based assay; assay type: functional, organism-based; in short: as §2
Leishmania donovani [7] = test: Selectivity index, ratio of IC50 for antileishmanial activity against wild type Leishmania donovani promastigotes to IC50 for antileishmanial activity against Leishmania donovani LdBOB derived from MHOM/SD/62/1 S-CL2D promastigotes overexpressing NTR1; assay type: functional
[8] = Cytotoxicity against BALB/c mouse peritoneal macrophages assessed as reduction in cell viability incubated for 72 hrs by resazurin dye based fluorescence assay; set-up: species or system Peritoneal macrophage
In short: (§3)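 CC50 values are means of three independent experiments, each in triplicate, ± standard error; selectivity index taken as macrophage CC50 divided by intracellular amastigote EC50.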

Leishmania amazonensis [9] = test: Antileishmanial activity against intracellular Leishmania amazonensis MHOM/BR/77/LTB 0016 amastigotes infected in BALB/c mouse peritoneal macrophage assessed as reduced parasite growth incubated for 72 hrs by PANOTIC staining based assay; assay type: functional, organism-based; conditions: MHOM/BR/77/LTB 0016, Peritoneal macrophage; in short: as §1
Leishmania infantum [10] = test: Antileishmanial activity against intracellular Leishmania infantum MHOM/MA/67/ITMAP-263 amastigotes infected in BALB/c mouse peritoneal macrophage assessed as reduced parasite growth incubated for 72 hrs by PANOTIC staining based assay; assay type: functional, organism-based; conditions: MHOM/MA/67/ITMAP-263, Peritoneal macrophage; in short: as §1
[11] = (§4) Selectivity index, ratio of CC50 for cytotoxicity against BALB/c mouse peritoneal macrophages assessed as reduction in cell viability incubated for 72 hrs by resazurin dye based fluorescence assay to IC50 for antileishmanial activity against intracellular Leishmania amazonensis MHOM/BR/77/LTB 0016 amastigotes infected in BALB/c mouse peritoneal macrophage; assay type: toxicity; conditions: read-out: Selectivity Index; in short: as §3
[12] = as §4, with “infantum MHOM/MA/67/ITMAP-263” for “amazonensis MHOM/BR/77/LTB 0016”; assay type: toxicity; conditions: read-out: Selectivity Index; in short: as §3
Peritoneal macrophage = test: Induction of ROS production in mouse peritoneal macrophages at EC50 concentration measured upto 4 hrs by H2DCFDA probe based fluorescence analysis; assay type: functional, cell-based; conditions: time hrs <=4
In short: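 Murine peritoneal macrophages incubated 4 h with 0.5×, 1× and 2× EC50 of compounds (concentrations taken from the anti-promastigote assay); ROS quantified with H2DCFDA; means ± SD, n=3.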

Leishmania amazonensis [13] = test: Induction of ROS production in Leishmania amazonensis promastigotes measured by H2DCFDA probe based fluorescence analysis; assay type: functional; conditions: time hrs <=4
In short: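 L. amazonensis promastigotes exposed to compounds at concentrations based on the anti-promastigote EC50, with ROS followed kinetically over 4 h using H2DCFDA fluorescence; means ± SD, n=3.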

[14] = Electrochemical behavior of the compound in aprotic medium assessed as redox potential using glassy carbon electrode by cyclic voltammetry analysis; assay type: physicochemical
[15] = Aqueous solubility of the compound at pH 7.4 measured after 24 hrs by UHPLC-HRMS analysis; assay type: physicochemical; conditions: buffer
[16] = Chemical stability of the compound assessed as degradation product at pH 7 measured after 240 mins; assay type: physicochemical; conditions: buffer, pH 7, 4 h
[17] = Chemical stability of the compound assessed as degradation product at pH 2 measured after 240 mins; assay type: physicochemical; conditions: buffer, pH 2, 4 h
[18] = Stability in pooled mouse plasma at pH 7.4 assessed as parent compound remaining incubated for 240 mins by LC/MS/MS analysis; assay type: ADME, cell-free; conditions: pH 7.4, 4 h
[19] = Metabolic stability in human liver S9 fraction assessed as drug recovery at pH 7.4 in the presence of NADPH cofactor measured upto 60 mins by LC/MS/MS analysis; assay type: ADME, subcellular; conditions: s9, pH 7.4, 1 h
Leishmania infantum [20] = test: (§5) Antileishmanial activity in Leishmania infantum promastigotes intraperitoneally infected in BALB/c mouse assessed as reduced parasite load in spleen at 50 mg/kg, po twice a day followed by omeprazole administration 1 hr prior to test compound administration for 5 consecutive days relative to control; assay type: functional; set-up: scale not given: the % may be the effect or the level left; conditions: time 5 day
In short: (§6)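 BALB/c mice (n=5) infected intraperitoneally with 1 × 10^8 L. infantum promastigotes; treatment began seven days post-infection. Oral omeprazole 10mg given 1 h before each oral dose of test compound (25, 50, 100 mg/kg) every 12 h for five consecutive days. Controls received vehicle or miltefosine 22mg/kg twice daily. Spleen and liver parasite load estimated by limiting dilution.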

Leishmania infantum [21] = test: as §5, with “100” for “50”; assay type: functional; set-up: scale not given: the % may be the effect or the level left; conditions: time 5 day; in short: as §6
Leishmania infantum [22] = test: as §5, with “liver” for “spleen”, “25 to 100” for “50”; assay type: functional; set-up: scale not given: the % may be the effect or the level left; conditions: dose 25-100 mg/kg, time 5 day; in short: as §6

SMILES | pIC50 (Leishmania amazonensis [1]) | pIC50 (Leishmania infantum [2]) | pIC50 (Leishmania donovani [3]) | pIC50 (Leishmania donovani [4]) | Ratio IC50 (Leishmania donovani [5]) | pIC50 (Leishmania donovani [6]) | Ratio IC50 (Leishmania donovani [7]) | CC50 at 72 h [8] [µM] | pIC50 (Leishmania amazonensis [9]) | selectivity ratio at 72 h [11] | Activity [14] [V] | also measured
O=Cc1ccco1 [FURFURAL] | < 4.00 | < 4.00 | – | – | – | – | – | – | – | – | – | –
C[C@]1(COc2ccc(N3CCC(Oc4ccc(OC(F)(F)F)cc4)CC3)cc2)Cn2cc([N+](=O)[O-])nc2O1 [DELAMANID] | – | – | 8.82 | 9.92 | 12.5 | – | – | – | – | – | – | –
CC1CS(=O)(=O)CCN1/N=C/c1ccc([N+](=O)[O-])o1 (configuration not stated) [NIFURTIMOX] | – | – | 5.72 | – | – | 6.96 | 17 | – | – | – | – | –
CCCCCCCCCCCCCCCCOP(=O)([O-])OCC[N+](C)(C)C [MILTEFOSINE] | 5.15 | 5.01 | – | – | – | – | – | 96.5 | 5.47 | 28 | – | pIC50 (Leishmania infantum [10]): 6.30; selectivity ratio at 72 h [12]: 193
C/[N+]([O-])=C/c1ccc([N+](=O)[O-])o1 | 5.03 | 6.06 | 5.94 | 6.72 | 6.1 | 7.52 | 38 | 49.9 | 5.97 | 47 | -0.62 | pIC50 (Leishmania infantum [10]): 6.77; Activity (Peritoneal macrophage): inactive; Activity (Leishmania amazonensis [13]): inactive; solubility at 24 h [15]: > 10 µM; Drug degradation [16]: > 25%; Drug degradation [17]: 40%; Stabilty [18]: Stable; Stabilty [19]: Stable; Activity (Leishmania infantum [20]): 76.6%; Activity (Leishmania infantum [21]): 95%; Activity (Leishmania infantum [22]): >75%; selectivity ratio at 72 h [12]: 295
O=Cc1cccs1 [2-THIOPHENENECARBOXALDEHYDE] | < 4.00 | < 4.00 | – | – | – | – | – | – | – | – | – | –
C/[N+]([O-])=C/c1cccs1 | < 4.00 | < 4.00 | – | – | – | – | – | > 100 | – | – | – | –
O=[N+]([O-])c1ccc(/C=[N+](\[O-])Cc2ccccc2)s1 | 5.82 | 5.82 | 6.39 | 6.12 | 0.53 | 6.52 | 1.3 | 18.5 | 5.27 | 3.4 | – | pIC50 (Leishmania infantum [10]): 5.14; selectivity ratio at 72 h [12]: 2.6
O=Cc1ccc([N+](=O)[O-])cc1 | < 4.00 | < 4.00 | – | – | – | – | – | – | – | – | -0.58 | –
C/[N+]([O-])=C/c1ccc([N+](=O)[O-])s1 | 5.01 | 5.46 | 5.95 | 6.60 | 4.5 | 6.62 | 4.6 | 24.2 | 5.42 | 6 | -0.61 | Activity (Peritoneal macrophage): inactive; Activity (Leishmania amazonensis [13]): inactive
O=[N+]([O-])c1ccc(/C=[N+](\[O-])Cc2ccccc2)o1 | 6.68 | 6.66 | 6.00 | 5.88 | 0.74 | 5.91 | 0.81 | 31.9 | 5.69 | 15.6 | – | pIC50 (Leishmania infantum [10]): 5.35; selectivity ratio at 72 h [12]: 5.7
CC(C)(C)/[N+]([O-])=C/c1ccc([N+](=O)[O-])s1 | 4.95 | 4.88 | 5.34 | 6.51 | 18 | 6.57 | 17 | 29.8 | – | – | -0.64 | Activity (Peritoneal macrophage): inactive; Activity (Leishmania amazonensis [13]): inactive
CC(C)(C)/[N+]([O-])=C/c1ccc([N+](=O)[O-])o1 | 5.70 | 6.44 | 6.06 | 7.40 | 21 | 7.30 | 17 | 108 | 5.56 | 39 | -0.67 | pIC50 (Leishmania infantum [10]): 7.72; Activity (Peritoneal macrophage): inactive; Activity (Leishmania amazonensis [13]): inactive; selectivity ratio at 72 h [12]: 5670
C/[N+]([O-])=C/c1ccco1 | < 4.00 | < 4.00 | – | – | – | – | – | > 100 | – | – | – | –
O=Cc1ccc([N+](=O)[O-])s1 | 5.29 | 5.86 | – | – | – | – | – | 6.25 | < 4.94 | < 0.5 | – | –
O=Cc1ccc([N+](=O)[O-])o1 | 4.60 | 4.59 | – | – | – | – | – | 27.8 | < 4.24 | < 0.5 | -0.38 | –
C/[N+]([O-])=C\c1ccc([N+](=O)[O-])cc1 | < 4.00 | < 4.00 | – | – | – | – | – | > 100 | – | – | -0.68 | –
